Measurements reported in ChEMBL document CHEMBL4665652, “Discovery of novel quinoline sulphonamide derivatives as potent, selective and orally active RORγ inverse agonists” (Bioorg Med Chem Lett, 2019).

Columns and labels:
Assay type in all cases: functional
Conditions in all cases: time 5 day
[1] = (§1) In vivo inverse agonist activity at RORgamma in MOG(35-55) peptide/PTX-induced mechanistic C57BL/6 mouse model assessed as anti-CD3 induced TNFalpha level in serum at 100 mg/kg, po dosed for 5 days during MOG/PTX priming and followed by 45 mins prior to anti-CD3 challenge and measured after 2 hrs relative to control
How it was run: (§2)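 Mice immunized with mouse MOG35-55 peptide plus pertussis toxin. After 5 days, compound given orally as a suspension in methylcellulose 400cp + 1% poloxamer, 45 min before an anti-CD3 challenge. Circulating cytokines measured 2 h later. Comparison vs vehicle by Dunnett post test.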

[2] = as §1, with “IL-10” for “TNFalpha”, “(reference value: -11%)” for “relative to control”; how it was run: as §2
[3] = as §1, with “10” for “100”; how it was run: as §2
[4] = as §1, with “IL-6” for “TNFalpha”, “10” for “100”; how it was run: as §2
[5] = as §1, with “IL-22” for “TNFalpha”, “30” for “100”; how it was run: as §2
[6] = as §1, with “IL-17A” for “TNFalpha”; how it was run: as §2

## CNC(=O)[C@@H]1CCCN1S(=O)(=O)c1ccc(Cl)c(COc2cccc3c(-c4cncn4C)cc(C(C)C)nc23)c1Cl
[1]
  Activity: -32%
[2]
  Activity: 807%
[3]
  Activity: -22%
[4]
  Activity: -29%
[5]
  Activity: -46%
[6]
  Activity: -62%
